Results: ChEMBL document CHEMBL1127524, “Nitrobenzyl phosphorodiamidates as potential hypoxia-selective alkylating agents” (1994)

Tests used:
HT-29 [1] = assay: Cytotoxicity of compound was evaluated against HT-29 cells under aerobic conditions.; format: functional, Homo sapiens
Method in brief: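 Human colon carcinoma HT-29 cells (α-MEM, 10% FBS), exponential growth, suspended at 1-2 × 10^5 cells/mL in glass vials; 4 h drug exposure gassed with 97% air/3% CO2; drug from DMSO, controls 1% DMSO; washed, plated, 14-day clonogenic colonies (>50 cells) counted; survival vs untreated; duplicates; IC90 from log-linear portion of survival curve.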

HT-29 [2] = assay: Cytotoxicity of compound was evaluated against HT-29 cells under hypoxic conditions.; format: functional, Homo sapiens
Method in brief: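 HT-29 cells at 1-2 × 10^7 cells/mL deoxygenated 10 min at 37 °C in gas-tight syringe, injected into medium degassed 3 h with 97% N2/3% CO2; 4 h exposure under continuous N2/CO2 gassing, run alongside aerobic arm with same drug stock; 1% DMSO controls; 14-day colony formation (>50 cells); survival vs untreated; duplicates; IC90 from log-linear survival curve.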

Molecule `CC(OP(=O)(N(CCCl)CCCl)N(CCCl)CCCl)c1ccc([N+](=O)[O-])cc1` (stereo not given) has an LC90 (HT-29 [1]) of over 2000 µM and an LC90 (HT-29 [2]) of 22 µM.

With `O=[N+]([O-])c1ccc(COP(=O)(N(CCCl)CCCl)N(CCCl)CCCl)cc1` the LC90 (HT-29 [1]) was 109 µM and the LC90 (HT-29 [2]) was 55 µM.

Work on `CN(C)CCCOC(=O)CC(OP(=O)(N(CCCl)CCCl)N(CCCl)CCCl)c1ccc([N+](=O)[O-])cc1` (stereo not given) yielded an LC90 (HT-29 [1]) of 95 µM and an LC90 (HT-29 [2]) of 50 µM.

`CCOC(=O)CC(OP(=O)(N(CCCl)CCCl)N(CCCl)CCCl)c1ccc([N+](=O)[O-])cc1` (stereo not given) showed an LC90 (HT-29 [1]) of 106 µM and an LC90 (HT-29 [2]) of 13 µM.

Molecule `CN(C)CCOC(=O)CC(OP(=O)(N(CCCl)CCCl)N(CCCl)CCCl)c1ccc([N+](=O)[O-])cc1` (stereo not given) has an LC90 (HT-29 [1]) of 55 µM and an LC90 (HT-29 [2]) of 34 µM.
